In brackets after ≈: the same amount, converted by molar mass. Activity calls are given as the source filed them. The calls are words filed in the database; no cut-off is given here.
Tests used:
Staphylococcus aureus = assay: Antibacterial activity against Staphylococcus aureus after 48 hrs by CLSI protocol based broth microdilution assay; format: functional
Outline: (§1)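 Strains (B. subtilis PY79, P. peoriae LMG1611, S. aureus Newman, S. agalactiae ATCC27956, E. coli ATCC25922, P. aeruginosa PA14, P. fluorescens LMG1794, X. campestris Xg, A. pleuropneumoniae) were grown overnight in TSB at 30 °C with shaking, then suspended in Mueller-Hinton broth, final OD600 0.01. Twofold-series compound, 100 to 0.78 μM, from 20 mM DMSO stock. Incubated 48 h, 30 °C, 250 rpm; OD600 read; MIC.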

Pseudomonas aeruginosa = assay: Antibacterial activity against Pseudomonas aeruginosa after 48 hrs by CLSI protocol based broth microdilution assay; format: functional; outline: as §1
Streptococcus agalactiae = assay: Antibacterial activity against Streptococcus agalactiae after 48 hrs by CLSI protocol based broth microdilution assay; format: functional; outline: as §1
Xanthomonas campestris = assay: Antibacterial activity against Xanthomonas campestris after 48 hrs by CLSI protocol based broth microdilution assay; format: functional; outline: as §1
Aspergillus niger = assay: Antifungal activity against Aspergillus niger after 48 hrs by CLSI protocol based broth microdilution assay; format: functional
Outline: (§2)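 Molds (A. niger, F. oxyporum, F. solani, Mucorales TM29) were grown 4 days at 25 °C on PDA, and spores were harvested in sterile water and counted by hemacytometer. Spores (2 × 10⁴ mL⁻¹) went into L-glutamine RPMI 1640, MOPS-buffered to pH 7.0, with serially diluted compound (top 100 μM). Incubated 2 days at room temperature; OD600 read; MIC.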

Bacillus subtilis = assay: Antibacterial activity against Bacillus subtilis after 48 hrs by CLSI protocol based broth microdilution assay; format: functional; outline: as §1
[1] = tested on: Actinobacillus pleuropneumoniae; assay: Antibacterial activity against Actinobacillus pleuropneumoniae after 48 hrs by CLSI protocol based broth microdilution assay; format: functional; outline: as §1
[2] = tested on: hmqA (Burkholderia ambifaria); assay: Inhibition of beta-galactosidase hmqA mutant (Burkholderia ambifaria) by lacZ reporter gene assay
Cryptococcus neoformans = assay: Antifungal activity against Cryptococcus neoformans after 48 hrs by CLSI protocol based broth microdilution assay; format: functional
Escherichia coli = assay: Antibacterial activity against Escherichia coli after 48 hrs by CLSI protocol based broth microdilution assay; format: functional; outline: as §1
Pseudomonas fluorescens = assay: Antibacterial activity against Pseudomonas fluorescens after 48 hrs by CLSI protocol based broth microdilution assay; format: functional; outline: as §1
Candida albicans = assay: Antifungal activity against Candida albicans after 48 hrs by CLSI protocol based broth microdilution assay; format: functional
Mucorales = assay: Antifungal activity against Mucorales after 48 hrs by CLSI protocol based broth microdilution assay; format: functional; outline: as §2
Fusarium solani = assay: Antifungal activity against Fusarium solani after 48 hrs by CLSI protocol based broth microdilution assay; format: functional; outline: as §2
Fusarium oxysporum = assay: Antifungal activity against Fusarium oxysporum after 48 hrs by CLSI protocol based broth microdilution assay; format: functional; outline: as §2
[3] = Antibacterial activity against Paenibacillus peoriae after 48 hrs by CLSI protocol based broth microdilution assay; format: functional; outline: as §1

Which results are given for CCCCC/C=C/Cc1[nH]c2ccccc2c(=O)c1C?
MIC (Staphylococcus aureus): 1.56 µM (≈ 0.42 µg/mL); MIC (Pseudomonas aeruginosa): 50 µM (≈ 13.5 µg/mL); MIC (Streptococcus agalactiae): 1.56 µM (≈ 0.42 µg/mL); MIC (Xanthomonas campestris): 100 µM (≈ 26.9 µg/mL); MIC (Aspergillus niger): > 100 µM; MIC (Bacillus subtilis): 1.56 µM (≈ 0.42 µg/mL); MIC [1]: 1.56 µM (≈ 0.42 µg/mL); Activity [2]: Active; MIC (Cryptococcus neoformans): 1.56 µM (≈ 0.42 µg/mL); MIC (Escherichia coli): 100 µM (≈ 26.9 µg/mL); MIC (Pseudomonas fluorescens): 25 µM (≈ 6.73 µg/mL); MIC (Candida albicans): > 100 µM; MIC (Mucorales): 12.5 µM (≈ 3.37 µg/mL); MIC (Fusarium solani): > 100 µM; MIC (Fusarium oxysporum): > 100 µM; MIC [3]: 12.5 µM (≈ 3.37 µg/mL)

Which MIC (Staphylococcus aureus) does the source give for CCCC/C=C/Cc1c(C)c(=O)c2ccccc2n1O here?
Its MIC is 1.56 µM (≈ 0.423 µg/mL).

And the MIC (Pseudomonas aeruginosa)?
The MIC was 50 µM (≈ 13.6 µg/mL).

What about the MIC (Streptococcus agalactiae) of the same compound?
The MIC was 1.56 µM (≈ 0.423 µg/mL).

What about the MIC (Xanthomonas campestris) of the same compound?
Its MIC is 6.25 µM (≈ 1.7 µg/mL).

What about the MIC (Aspergillus niger) of the same compound?
The MIC was greater than 100 µM.

And the MIC (Bacillus subtilis)?
Its MIC is 1.56 µM (≈ 0.423 µg/mL).

And the MIC [1]?
Its MIC is 1.56 µM (≈ 0.423 µg/mL).

And the MIC (Cryptococcus neoformans)?
The MIC was 50 µM (≈ 13.6 µg/mL).

What about the MIC (Escherichia coli) of the same compound?
Its MIC is 25 µM (≈ 6.78 µg/mL).

And the MIC (Pseudomonas fluorescens)?
The MIC was 50 µM (≈ 13.6 µg/mL).

What about the MIC (Candida albicans) of the same compound?
The MIC was greater than 100 µM.

And the MIC (Mucorales)?
Its MIC is greater than 100 µM.

What about the MIC (Fusarium solani) of the same compound?
The MIC was greater than 100 µM.

And the MIC (Fusarium oxysporum)?
Its MIC is greater than 100 µM.

And the MIC [3]?
Its MIC is 1.56 µM (≈ 0.423 µg/mL).

Which MIC (Staphylococcus aureus) does the source give for CCCC/C=C/Cc1[nH]c2ccccc2c(=O)c1C here?
Its MIC is 1.56 µM (≈ 0.398 µg/mL).

And the MIC (Pseudomonas aeruginosa)?
The MIC was greater than 100 µM.

And the MIC (Streptococcus agalactiae)?
The MIC was 1.56 µM (≈ 0.398 µg/mL).

What about the MIC (Xanthomonas campestris) of the same compound?
The MIC was 100 µM (≈ 25.5 µg/mL).

What about the MIC (Aspergillus niger) of the same compound?
The MIC was greater than 100 µM.

And the MIC (Bacillus subtilis)?
Its MIC is 1.56 µM (≈ 0.398 µg/mL).

And the MIC [1]?
The MIC was 3.13 µM (≈ 0.799 µg/mL).

What about the Activity [2] of the same compound?
The Activity was “Active”.

What about the MIC (Cryptococcus neoformans) of the same compound?
Its MIC is 3.13 µM (≈ 0.799 µg/mL).

And the MIC (Escherichia coli)?
The MIC was 100 µM (≈ 25.5 µg/mL).

And the MIC (Pseudomonas fluorescens)?
The MIC was 25 µM (≈ 6.38 µg/mL).

And the MIC (Candida albicans)?
The MIC was greater than 100 µM.

And the MIC (Mucorales)?
Its MIC is 6.25 µM (≈ 1.6 µg/mL).

What about the MIC (Fusarium solani) of the same compound?
Its MIC is greater than 100 µM.

What about the MIC (Fusarium oxysporum) of the same compound?
Its MIC is 12.5 µM (≈ 3.19 µg/mL).

And the MIC [3]?
Its MIC is 12.5 µM (≈ 3.19 µg/mL).

With CCCCCC/C=C/Cc1c(C)c(=O)c2ccccc2n1O as the compound, how does the MIC (Staphylococcus aureus) read?
The MIC was 1.56 µM (≈ 0.467 µg/mL).

What about the MIC (Pseudomonas aeruginosa) of the same compound?
Its MIC is 12.5 µM (≈ 3.74 µg/mL).

And the MIC (Streptococcus agalactiae)?
Its MIC is 1.56 µM (≈ 0.467 µg/mL).

What about the MIC (Xanthomonas campestris) of the same compound?
The MIC was 12.5 µM (≈ 3.74 µg/mL).

What about the MIC (Aspergillus niger) of the same compound?
Its MIC is greater than 100 µM.

What about the MIC (Bacillus subtilis) of the same compound?
The MIC was 3.13 µM (≈ 0.937 µg/mL).

What about the MIC [1] of the same compound?
Its MIC is 1.56 µM (≈ 0.467 µg/mL).

What about the MIC (Cryptococcus neoformans) of the same compound?
Its MIC is 6.25 µM (≈ 1.87 µg/mL).

And the MIC (Escherichia coli)?
The MIC was 6.25 µM (≈ 1.87 µg/mL).

And the MIC (Pseudomonas fluorescens)?
Its MIC is 25 µM (≈ 7.49 µg/mL).

What about the MIC (Candida albicans) of the same compound?
The MIC was greater than 100 µM.

And the MIC (Mucorales)?
Its MIC is greater than 100 µM.

And the MIC (Fusarium solani)?
Its MIC is greater than 100 µM.

What about the MIC (Fusarium oxysporum) of the same compound?
Its MIC is greater than 100 µM.

What about the MIC [3] of the same compound?
The MIC was 1.56 µM (≈ 0.467 µg/mL).

With CCCCC/C=C/Cc1c(C)c(=O)c2ccccc2n1O as the compound, how does the MIC (Staphylococcus aureus) read?
Its MIC is 1.56 µM (≈ 0.445 µg/mL).

What about the MIC (Pseudomonas aeruginosa) of the same compound?
The MIC was 25 µM (≈ 7.13 µg/mL).

And the MIC (Streptococcus agalactiae)?
The MIC was 1.56 µM (≈ 0.445 µg/mL).

And the MIC (Xanthomonas campestris)?
Its MIC is 3.13 µM (≈ 0.893 µg/mL).

And the MIC (Aspergillus niger)?
The MIC was greater than 100 µM.

And the MIC (Bacillus subtilis)?
Its MIC is 1.56 µM (≈ 0.445 µg/mL).

What about the MIC [1] of the same compound?
Its MIC is 1.56 µM (≈ 0.445 µg/mL).

What about the MIC (Cryptococcus neoformans) of the same compound?
The MIC was 12.5 µM (≈ 3.57 µg/mL).

And the MIC (Escherichia coli)?
Its MIC is 6.25 µM (≈ 1.78 µg/mL).

And the MIC (Pseudomonas fluorescens)?
Its MIC is 25 µM (≈ 7.13 µg/mL).

What about the MIC (Candida albicans) of the same compound?
Its MIC is greater than 100 µM.

And the MIC (Mucorales)?
The MIC was greater than 100 µM.

What about the MIC (Fusarium solani) of the same compound?
Its MIC is greater than 100 µM.

And the MIC (Fusarium oxysporum)?
The MIC was greater than 100 µM.

What about the MIC [3] of the same compound?
The MIC was 1.56 µM (≈ 0.445 µg/mL).

With CCCCCC/C=C/Cc1[nH]c2ccccc2c(=O)c1C as the compound, how does the MIC (Staphylococcus aureus) read?
Its MIC is 1.56 µM (≈ 0.442 µg/mL).

What about the MIC (Pseudomonas aeruginosa) of the same compound?
Its MIC is greater than 100 µM.

And the MIC (Streptococcus agalactiae)?
The MIC was 1.56 µM (≈ 0.442 µg/mL).

What about the MIC (Xanthomonas campestris) of the same compound?
Its MIC is 100 µM (≈ 28.3 µg/mL).

What about the MIC (Aspergillus niger) of the same compound?
Its MIC is greater than 100 µM.

And the MIC (Bacillus subtilis)?
The MIC was 1.56 µM (≈ 0.442 µg/mL).

What about the MIC [1] of the same compound?
The MIC was 1.56 µM (≈ 0.442 µg/mL).

And the MIC (Cryptococcus neoformans)?
The MIC was 1.56 µM (≈ 0.442 µg/mL).

What about the MIC (Escherichia coli) of the same compound?
Its MIC is 100 µM (≈ 28.3 µg/mL).

And the MIC (Pseudomonas fluorescens)?
The MIC was 50 µM (≈ 14.2 µg/mL).

What about the MIC (Candida albicans) of the same compound?
The MIC was greater than 100 µM.

And the MIC (Mucorales)?
The MIC was 12.5 µM (≈ 3.54 µg/mL).

What about the MIC (Fusarium solani) of the same compound?
The MIC was 6.25 µM (≈ 1.77 µg/mL).

And the MIC (Fusarium oxysporum)?
The MIC was 12.5 µM (≈ 3.54 µg/mL).

And the MIC [3]?
Its MIC is 12.5 µM (≈ 3.54 µg/mL).

From ChEMBL document CHEMBL4665692, “Synthesis and Antimicrobial Activity of Burkholderia-Related 4-Hydroxy-3-methyl-2-alkenylquinolines (HMAQs) and Their N-Oxide Counterparts” (2020)
